Assay results as given in ChEMBL document CHEMBL1828498, “Identification and characterization of a novel integrin-linked kinase inhibitor” (J Med Chem, 2011).
Active and inactive are the calls of the source. The calls are words filed in the database; no cut-off is given here.

Experiments:
[1] = biological target: Tyrosine-protein kinase JAK3 (Homo sapiens) (UniProt P52333); assay: Inhibition of Jak3 at 5 uM assessed as remaining activity
Summary of the method: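 Panel of 20 recombinant kinases, profiled by a commercial vendor.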

[2] = biological target: Focal adhesion kinase 1 (Homo sapiens) (UniProt Q05397); assay: Inhibition of FAK in human PC3 cells assessed as decrease in auto-phosphorylation at Tyr-397 by Western blot analysis; assay type: cell-based; details: PC-3
Summary of the method: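 PC-3 cells exposed to graded concentrations for 24 h in 5% FBS medium. Immunoblotting for phospho-Tyr397-FAK, ERK1/2, p38 and JNK. Lysis in 1% SDS buffer, primary antibody 1:1000 at 4°C for 2 h, ECL. Three independent experiments.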

Focal adhesion kinase 1 (Homo sapiens), sequence (Q05397 2-1052 limits assumed): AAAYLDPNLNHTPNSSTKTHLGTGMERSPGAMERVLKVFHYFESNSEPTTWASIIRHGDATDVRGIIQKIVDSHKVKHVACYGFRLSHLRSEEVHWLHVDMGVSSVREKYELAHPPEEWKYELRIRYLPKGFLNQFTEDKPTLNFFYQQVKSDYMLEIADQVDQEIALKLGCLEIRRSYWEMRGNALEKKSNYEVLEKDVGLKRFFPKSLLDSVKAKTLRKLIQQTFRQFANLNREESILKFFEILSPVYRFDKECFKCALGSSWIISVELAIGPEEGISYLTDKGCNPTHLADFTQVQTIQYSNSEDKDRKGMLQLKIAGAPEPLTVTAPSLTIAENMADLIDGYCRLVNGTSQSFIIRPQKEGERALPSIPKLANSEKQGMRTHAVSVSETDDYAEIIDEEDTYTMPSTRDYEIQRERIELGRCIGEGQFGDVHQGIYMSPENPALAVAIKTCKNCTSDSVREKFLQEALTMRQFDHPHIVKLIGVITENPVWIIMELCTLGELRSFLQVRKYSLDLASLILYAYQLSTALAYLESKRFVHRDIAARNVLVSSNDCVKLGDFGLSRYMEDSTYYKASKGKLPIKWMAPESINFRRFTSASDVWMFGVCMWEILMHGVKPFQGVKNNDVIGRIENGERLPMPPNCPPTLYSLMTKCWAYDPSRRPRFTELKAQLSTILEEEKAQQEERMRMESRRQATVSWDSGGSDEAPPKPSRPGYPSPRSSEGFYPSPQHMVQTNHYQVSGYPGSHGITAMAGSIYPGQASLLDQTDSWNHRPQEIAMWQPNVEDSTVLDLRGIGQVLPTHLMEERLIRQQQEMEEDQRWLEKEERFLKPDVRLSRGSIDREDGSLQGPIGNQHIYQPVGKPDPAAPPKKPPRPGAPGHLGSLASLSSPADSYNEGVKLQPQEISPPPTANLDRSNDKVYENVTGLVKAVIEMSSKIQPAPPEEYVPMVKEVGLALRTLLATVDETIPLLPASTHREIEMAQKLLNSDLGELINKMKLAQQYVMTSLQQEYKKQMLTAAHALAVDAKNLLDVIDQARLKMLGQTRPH
Tyrosine-protein kinase JAK3 (Homo sapiens), sequence (P52333 whole entry): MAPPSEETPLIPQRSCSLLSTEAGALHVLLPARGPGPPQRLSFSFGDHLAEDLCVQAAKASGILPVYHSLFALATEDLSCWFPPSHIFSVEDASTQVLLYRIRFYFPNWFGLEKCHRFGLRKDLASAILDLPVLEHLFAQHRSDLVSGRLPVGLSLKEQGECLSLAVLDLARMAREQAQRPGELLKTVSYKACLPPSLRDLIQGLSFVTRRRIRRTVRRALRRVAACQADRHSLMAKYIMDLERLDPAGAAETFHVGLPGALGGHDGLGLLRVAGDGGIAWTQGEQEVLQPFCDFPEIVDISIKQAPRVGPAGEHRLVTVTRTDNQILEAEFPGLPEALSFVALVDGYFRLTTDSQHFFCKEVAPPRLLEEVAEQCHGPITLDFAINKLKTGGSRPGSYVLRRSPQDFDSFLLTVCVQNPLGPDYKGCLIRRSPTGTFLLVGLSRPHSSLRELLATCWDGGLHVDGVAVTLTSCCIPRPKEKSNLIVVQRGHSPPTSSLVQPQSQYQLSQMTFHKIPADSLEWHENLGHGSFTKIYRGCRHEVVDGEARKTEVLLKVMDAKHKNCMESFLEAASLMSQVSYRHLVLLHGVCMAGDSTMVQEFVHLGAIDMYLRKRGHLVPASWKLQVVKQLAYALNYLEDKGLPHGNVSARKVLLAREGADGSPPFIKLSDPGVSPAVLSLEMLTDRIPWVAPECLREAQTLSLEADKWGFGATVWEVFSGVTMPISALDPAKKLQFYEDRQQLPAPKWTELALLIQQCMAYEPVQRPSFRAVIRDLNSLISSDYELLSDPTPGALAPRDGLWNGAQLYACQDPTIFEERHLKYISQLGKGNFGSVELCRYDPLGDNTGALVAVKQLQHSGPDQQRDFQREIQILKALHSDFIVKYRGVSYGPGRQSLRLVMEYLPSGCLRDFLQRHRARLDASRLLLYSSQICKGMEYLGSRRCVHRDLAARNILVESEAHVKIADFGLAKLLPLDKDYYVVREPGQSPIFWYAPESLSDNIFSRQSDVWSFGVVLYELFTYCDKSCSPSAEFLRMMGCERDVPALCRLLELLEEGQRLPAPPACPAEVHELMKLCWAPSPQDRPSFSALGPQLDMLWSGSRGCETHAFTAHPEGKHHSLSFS

In the case of `CNC(=O)CCc1cc(-c2ccc(-c3ccc(C(F)(F)F)cc3)cc2)n(-c2ccc(N3CCNCC3)cc2)n1`, the Activity [1] is reported as 128% and the inhibition [2] is reported as “inactive”.
